# Measurements published in ChEMBL document CHEMBL2021813, “Semisynthetic neoclerodanes as kappa opioid receptor probes” (Bioorg Med Chem, 2012).
# Assays:
# [1] = biological target: T1, Delta-type opioid receptor (Homo sapiens, UniProt P41143); experiment: Displacement of [3H]DADLE from human recombinant delta opioid receptor expressed in CHO cells after 2 hrs by liquid scintillation counting; assay type: cell-based
# In short: (§1)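 Membranes from CHO cells stably transfected with human DOP, MOP or KOP receptor, in 50 mM Tris-HCl pH 7.4 with a protease inhibitor cocktail. The ~2 nM [3H]radioligand was displaced by 10 drug concentrations, in triplicate, for 2 hr at 25 °C, then filtered over GF/B. Nonspecific binding was set by 20 μM levallorphan (DADLE, DAMGO) or 1 μM (−)-U69,593 (U69,593). Ki (±SD) came from full curves, n=3.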
# [2] = biological target: T2, Kappa-type opioid receptor (Homo sapiens, UniProt P41145); experiment: Displacement of [3H]U69593 from human recombinant kappa opioid receptor expressed in CHO cells after 2 hrs by liquid scintillation counting; assay type: cell-based; in short: as §1
# T2 sequence (P41145 whole entry): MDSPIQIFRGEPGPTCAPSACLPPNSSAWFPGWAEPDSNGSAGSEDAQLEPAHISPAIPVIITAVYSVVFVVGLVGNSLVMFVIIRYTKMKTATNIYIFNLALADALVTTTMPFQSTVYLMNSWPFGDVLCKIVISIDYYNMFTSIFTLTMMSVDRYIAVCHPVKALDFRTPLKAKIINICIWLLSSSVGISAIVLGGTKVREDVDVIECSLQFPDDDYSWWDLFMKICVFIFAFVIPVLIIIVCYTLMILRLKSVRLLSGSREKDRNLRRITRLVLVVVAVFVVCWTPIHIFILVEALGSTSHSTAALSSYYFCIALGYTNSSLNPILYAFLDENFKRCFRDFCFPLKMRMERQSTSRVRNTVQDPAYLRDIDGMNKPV
# Mu-type opioid receptor [3] = biological target: T3, Mu-type opioid receptor (Homo sapiens, UniProt P35372); experiment: Displacement of [3H]DAMGO from human recombinant mu opioid receptor expressed in CHO cells after 2 hrs by liquid scintillation counting; assay type: cell-based; in short: as §1
# T3 sequence (P35372 whole entry): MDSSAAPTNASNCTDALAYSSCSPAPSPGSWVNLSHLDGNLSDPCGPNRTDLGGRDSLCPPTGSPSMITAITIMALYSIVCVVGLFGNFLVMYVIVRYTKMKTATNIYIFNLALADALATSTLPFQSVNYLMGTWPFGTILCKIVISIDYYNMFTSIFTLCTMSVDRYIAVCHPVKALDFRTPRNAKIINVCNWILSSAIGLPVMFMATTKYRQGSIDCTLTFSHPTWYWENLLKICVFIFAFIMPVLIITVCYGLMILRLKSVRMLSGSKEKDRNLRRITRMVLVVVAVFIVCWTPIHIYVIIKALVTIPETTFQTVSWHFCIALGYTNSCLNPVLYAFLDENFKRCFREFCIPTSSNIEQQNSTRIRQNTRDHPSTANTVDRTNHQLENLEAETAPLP
# [4] = biological target: T1, Delta-type opioid receptor; experiment: Displacement of [3H]DADLE from human recombinant delta opioid receptor expressed in CHO cells at 1 uM after 2 hrs by liquid scintillation counting; assay type: cell-based
# In short: (§2)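 Radioligand (~2 nM) competition on human opioid receptor CHO membranes in Tris-HCl pH 7.4, 2 hr at 25 °C, with GF/B filtration and scintillation counting. Results are percent of control produced by a single test drug concentration, 1 μM or 10 μM as the line states. Nonspecific binding was set by 20 μM levallorphan (DADLE, DAMGO) or 1 μM (−)-U69,593 (U69,593).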
# Rhesus monkey = experiment: In vivo binding affinity to kappa opioid receptor in iv dosed rhesus monkey assessed as rightward shift in serum prolactin level administered every 20 mins measured every 15 mins by immunoradiometric analysis; assay type: functional; details: Macaca mulatta
# In short: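 Chair-trained male rhesus monkeys received i.v. cumulative doses rising in 0.5 log steps every 20 min. Blood was sampled 15 min after each dose, after two baseline samples at −10 and −5 min. Serum prolactin was expressed as change from each subject's pre-injection baseline, as mean ±SEM. ED50 came from linear regression of mean dose-effect points spanning the ED50.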
# [5] = biological target: T1, Delta-type opioid receptor; experiment: Displacement of [3H]DADLE from human recombinant delta opioid receptor expressed in CHO cells at 10 uM after 2 hrs by liquid scintillation counting; assay type: cell-based; in short: as §2
# Mu-type opioid receptor [6] = biological target: T3, Mu-type opioid receptor; experiment: Displacement of [3H]DAMGO from human recombinant mu opioid receptor expressed in CHO cells at 10 uM after 2 hrs by liquid scintillation counting; assay type: cell-based; in short: as §2
# Mu-type opioid receptor [7] = biological target: T3, Mu-type opioid receptor; experiment: Displacement of [3H]DAMGO from human recombinant mu opioid receptor expressed in CHO cells at 1 uM after 2 hrs by liquid scintillation counting; assay type: cell-based; in short: as §2
# [8] = biological target: T2, Kappa-type opioid receptor; experiment: Agonist activity at human recombinant kappa opioid receptor expressed in CHO cells assessed as calcium mobilization after 1 hrs by fluorescence analysis relative to U69593; assay type: functional, cell-based
# In short: (§3)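 CHO cells stably expressing KOP receptor with Gαq16 were plated at 30,000 cells/well and grown overnight at 37 °C. They were loaded with Calcium 5 dye in HBSS with 20 mM HEPES, 0.25% BSA, 1% DMSO and probenecid for 1 h at 37 °C. Compounds were added at 10X after a ~17 sec baseline, and fluorescence (ex 485/em 525 nm) was read every 1.52 sec for 60 sec. EC50 and Emax are given ±SD.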
# [9] = biological target: T2, Kappa-type opioid receptor; experiment: Agonist activity at human recombinant kappa opioid receptor expressed in CHO cells assessed as calcium mobilization after 1 hrs by fluorescence analysis; assay type: functional, cell-based; in short: as §3
# [10] = biological target: T2, Kappa-type opioid receptor; experiment: Agonist activity at human recombinant kappa opioid receptor expressed in CHO cells assessed as [35S]GTP-gamma-S binding after 3 hrs by liquid scintillation counting relative to (-)U50488; assay type: functional, cell-based
# In short: (§4)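 hKOP-CHO membranes (50 μg protein) were incubated with 50 pM [35S]GTP-γ-S and 40 μM GDP. Final buffer was 50 mM Tris-HCl pH 7.4, 100 mM NaCl, 10 mM MgCl2, 1 mM EDTA, 1 mM DTT and 0.1% BSA. Incubation ran 3 hr at 25 °C. Nonspecific binding was set with 40 μM GTP-γ-S. Bound label was separated by vacuum filtration through GF/B and counted.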
# [11] = biological target: T2, Kappa-type opioid receptor; experiment: Agonist activity at human recombinant kappa opioid receptor expressed in CHO cells assessed as [35S]GTP-gamma-S binding after 3 hrs by liquid scintillation counting; assay type: functional, cell-based; in short: as §4
# [12] = biological target: T2, Kappa-type opioid receptor; experiment: Displacement of [3H]U69593 from human recombinant kappa opioid receptor expressed in CHO cells at 10 uM after 2 hrs by liquid scintillation counting; assay type: cell-based; in short: as §2
# T1 sequence (P41143 whole entry): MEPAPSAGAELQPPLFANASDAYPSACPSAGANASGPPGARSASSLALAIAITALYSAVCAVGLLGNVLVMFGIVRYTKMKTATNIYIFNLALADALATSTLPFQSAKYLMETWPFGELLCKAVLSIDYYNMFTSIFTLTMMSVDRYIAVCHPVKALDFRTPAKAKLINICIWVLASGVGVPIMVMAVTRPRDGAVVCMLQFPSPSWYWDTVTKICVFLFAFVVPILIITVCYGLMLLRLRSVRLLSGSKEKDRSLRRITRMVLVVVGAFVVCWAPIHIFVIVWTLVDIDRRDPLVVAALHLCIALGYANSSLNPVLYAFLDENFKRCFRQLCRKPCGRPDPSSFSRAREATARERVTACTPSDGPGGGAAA
Compound,Ki [1] [µM],Ki [2] [µM],Ki (Mu-type opioid receptor [3]) [µM],Activity [4] [%],ED50 (Rhesus monkey) [mg/kg],Activity [5] [%],Activity (Mu-type opioid receptor [6]) [%],Activity (Mu-type opioid receptor [7]) [%],Emax [8] [%],EC50 [9] [µM],Emax [10] [%],EC50 [11] [µM],Activity [12] [%]
COC(=O)[C@@H]1C[C@H](OC(C)=O)C(=O)[C@H]2[C@@]1(C)CC[C@H]1C(=O)O[C@H](C(=O)c3cccc(OC)c3)C[C@]21C,> 10,0.29,3.09,77,–,–,–,–,–,–,–,–,–
COC(=O)[C@@H]1C[C@H](OC(C)=O)C(=O)[C@H]2[C@@]1(C)CC[C@H]1C(=O)O[C@@H](c3ccoc3)C[C@]21C [12-EPI-SALVINORIN A],–,–,–,–,0.038,74,72,–,–,–,–,–,–
COC(=O)[C@@H]1C[C@H](OC(C)=O)C(=O)[C@H]2[C@@]1(C)CC[C@H]1C(=O)O[C@H](C(=O)c3cccc(C(N)=O)c3)C[C@]21C,> 10,0.04,> 10,52,–,–,–,84,97,0.0754,92,0.73,–
COC(=O)[C@@H]1C[C@H](OC(C)=O)C(=O)[C@H]2[C@@]1(C)CC[C@H]1C(=O)O[C@H](C(=O)c3cccc(C#N)c3)C[C@]21C,> 10,0.22,> 1,68,–,–,–,61,–,–,–,–,–
COC(=O)[C@@H]1C[C@H](OC(C)=O)C(=O)[C@H]2[C@@]1(C)CC[C@H]1C(=O)O[C@H](C(=O)c3ccc(O)cc3)C[C@]21C,> 10,8.47,> 10,–,–,100,93,–,–,–,–,–,–
COC(=O)[C@@H]1C[C@H](OC(C)=O)C(=O)[C@H]2[C@@]1(C)CC[C@H]1C(=O)O[C@H](C(=O)c3ccccc3OC)C[C@]21C,> 10,1.07,> 10,87,–,–,53,–,–,–,–,–,–
COC(=O)[C@@H]1C[C@H](OC(C)=O)C(=O)[C@H]2[C@@]1(C)CC[C@H]1C(=O)O[C@H](C(=O)c3csc4ccccc34)C[C@]21C,> 1,> 10,> 1,56,–,–,–,60,–,–,–,–,–
COC(=O)[C@@H]1C[C@H](OC(C)=O)C(=O)[C@H]2[C@@]1(C)CC[C@H]1C(=O)O[C@H](C(=O)c3cccc(C(F)(F)F)c3)C[C@]21C,> 1,2.26,3.4,46,–,–,–,–,–,–,–,–,–
COC(=O)[C@@H]1C[C@H](OC(C)=O)C(=O)[C@H]2[C@@]1(C)CC[C@H]1C(=O)O[C@H](C(=O)c3ccoc3)C[C@]21C,> 10,0.15,> 10,–,–,95,66,–,–,–,–,–,–
COC(=O)[C@@H]1C[C@H](OC(C)=O)C(=O)[C@H]2[C@@]1(C)CC[C@H]1C(=O)O[C@H](C(=O)c3ccsc3)C[C@]21C,> 10,0.031,2.53,–,–,88,–,–,–,–,88,0.62,–
COC(=O)[C@@H]1C[C@H](OC(C)=O)C(=O)[C@H]2[C@@]1(C)CC[C@H]1C(=O)O[C@H](C(=O)c3ccc(OC)cc3)C[C@]21C,> 10,> 10,> 10,81,–,–,74,–,–,–,–,–,–
COC(=O)[C@@H]1C[C@H](OC(C)=O)C(=O)[C@H]2[C@@]1(C)CC[C@H]1C(=O)O[C@H](C(=O)c3cc4ccccc4o3)C[C@]21C,> 10,> 10,> 10,–,–,91,100,–,–,–,–,–,92
